# PLC-gamma1 inh – PLC-gamma1 enzyme inhibitors, primary screen, biochemical, fluorescence, purified enzyme. 1-phosphatidylinositol 4,5-bisphosphate phosphodiesterase gamma-1 (Homo sapiens), P19174. fluorogenic substrate. inhibition, % at 12.2 µM. 0.84% of 370,000 active. AID 720700, 2013; in the data active = inhibition above about 9.5%
# PLC-beta3 inh – human PLC-beta3 inhibitors, primary screen, biochemical, fluorescence; AID 720704, 2013; 0.18% of 370,000 active; inhibition, % at 12.2 µM; Purified PLC-beta3, fluorogenic substrate; in the data active = inhibition above about 11%;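 also: 0% = median of compound wells on plate and 100% = full blocker control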
# Rpn11 block – Rpn11 (PSMD14) deubiquitinase inhibitors, primary screen, biochemical, fluorescence polarization, uHTS. 0.59% of 360,000 active. human 26S proteasome, Ub4-pepOG fluorescence polarization; 20S core pre-blocked with epoxomicin. inhibition, % at 20 µM. 26S proteasome non-ATPase regulatory subunit 14 (Homo sapiens), O00487;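 active = inhibition at 20 µM, scaled to each plate's controls, above about 33%, limit read from the data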
# UCH37 inh – inhibitors of human UCH37 deubiquitinase, primary screen, biochemical, Ub-AMC cleavage, fluorescence | 0.33% of 330,000 active | purified proteasome/UCH37 | inhibition, % (no concentration beside the values) | Ubiquitin carboxyl-terminal hydrolase isozyme L5 (Homo sapiens), Q9Y5K5;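 active = mean inhibition over replicate wells above about 20%, limit read from the data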;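 also: 0% = compound-free wells with enzyme and 100% = wells lacking proteasome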
#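 Signal – fluorescence, ex 355 nm, em 460 nm · System – Proteasome-bound UCH37 · Input – 0.15 nM proteasome as dispensed · Timing – 30 min preincubation with enzyme, 25 min cleavage at room temperature · Read-out basis – percent inhibition of cleavage signal versus uninhibited and no-proteasome wells · Medium – Tris-HCl pH 7.4 with ATP-MgCl2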
# Rpn11 inh conf – Rpn11 (PSMD14) deubiquitinase inhibitors, confirmation, biochemical, fluorescence polarization, single concentration. shares compounds with Rpn11 block. purified human 26S proteasome, Ub4-pepOG fluorescence polarization; proteasome pretreated with epoxomicin. inhibition, % at 20 µM. 29% of 1,900 active
# MMP-2 inh – MMP-2 enzyme inhibition, confirmation, counter-screen for RPN11 inhibitor project, biochemical, fluorescence, single concentration. 4% of 1,900 active. inhibition, % at 20 µM. recombinant MMP-2, FRET peptide cleavage fluorescence. shares compounds with Rpn11 block. AID 602330, 2012;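 also: human MMP-2 activated beforehand with APMA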
# Thrombin inh – bovine thrombin protease inhibition, confirmation, counter-screen for Rpn11 inhibitor project, biochemical, fluorescence polarization, single concentration | shares compounds with Rpn11 block | bovine thrombin cleavage of Ub4-pepOG | inhibition, % at 20 µM | 13% of 1,900 active;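 active = mean inhibition at least 40% at 20 µM, or signal 3 deviations below plate average, so some actives read negative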;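 also: plate controls were thrombin with DMSO for no effect and buffer wells lacking thrombin for full effect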
# Starred values were filed as active, the others as inactive; i = inactive; nt = no result shown; + = active, no number. Rows were chosen to be rich in hits. Some 1.7% of all compounds tested hit in one or more screens of this group. Rule as the data show it, unless noted: active = inhibition above about 40%; inactive = the rest.
SMILES,PLC-gamma1 inh,PLC-beta3 inh,Rpn11 block,UCH37 inh,Rpn11 inh conf,MMP-2 inh,Thrombin inh
COc1cccc(-c2c(C(=O)NN=C(C)COc3ccccc3)nnn2-c2nonc2N)c1,nt,nt,nt,0,nt,nt,nt
COc1cc(C(=O)NCc2ccccc2)ccc1OC(F)F,-3,-1,7,1,nt,nt,nt
O=C(COc1cccc(Br)c1)NN=CC(=O)c1ccccc1,nt,nt,nt,1,nt,nt,nt
C=CCn1c(=NC(=O)c2sc3ccccc3c2Cl)sc2cc(S(N)(=O)=O)ccc21,nt,nt,49*,nt,49*,-19,0
CCOc1c(Cl)cc(C=NO)cc1OC,nt,nt,nt,5,nt,nt,nt
CCOc1cc(C=NNC(=O)c2cccnc2)ccc1OCc1ccc(C(=O)OC)o1,nt,nt,nt,6,nt,nt,nt
O=C(Cn1c(C(F)(F)F)nc2ccccc21)N1CCCC1,3,1,75*,-2,-20,-35,-17
O=C(NN=Cc1ccncc1)c1ccc(NC(=O)c2cccc(Cl)c2)cc1,nt,nt,nt,2,nt,nt,nt
Cc1nnsc1C(=O)NC1CCCc2c1cnn2-c1cc(F)cc(F)c1 (stereo not drawn),-1,-3,-14,2,nt,nt,nt
O=C(N/N=C/c1ccncc1)c1cccc(S(=O)(=O)Nc2ccc(Cl)cc2)c1,0,-7,106*,nt,139*,46*,12
Cc1cc(C(=O)NN=Cc2ccc(C)s2)n[nH]1,nt,nt,nt,7,nt,nt,nt
CCCN(CCC)S(=O)(=O)c1ccc(NS(C)(=O)=O)cc1,0,-2,-1,5,nt,nt,nt
O=C(O)CCCN1C(=O)/C(=C/c2ccc(-c3nc4ccccc4s3)o2)SC1=S,-3,-10,185*,13,44*,-16,-64
O=C(Nc1ccc2oc(-c3ccc(Cl)c(Cl)c3)nc2c1)c1ncn[nH]1,-7,-7,49*,-7,-11,-41,-4
COc1ccc(C(=O)NCC(=O)NN=Cc2c(C)[nH]c3ccccc23)cc1,nt,nt,nt,7,nt,nt,nt
COc1ccc(CCn2c(N)c(C(=O)NCc3ccco3)c3nc4ccccc4nc32)cc1,i,i,41*,-283,-2,31,25
O=C(NN=Cc1cn(-c2ccccc2)nc1-c1ccc2c(c1)OCCO2)c1ccncc1,nt,nt,nt,-9,nt,nt,nt
S=c1[nH]nc(-c2ccco2)n1N=Cc1c(Cl)cccc1Cl,nt,nt,nt,6,nt,nt,nt
O=C(C[C@H]1C[C@H](C(=O)N2CCOCC2)[C@@]2(CCC3CCCC3)c3[nH]c4cc(-c5ccco5)ccc4c3CCN2C1=O)NCCN1CCOCC1,-225,-318,17,-20,nt,nt,nt
COC(=O)C1=CC(C(=O)c2cccs2)=NN(c2ccc(OC)cc2)C1C(=O)OC (stereo not drawn),-1,-3,44*,0,22,-12,15
Cc1nc(SCc2nc3ccc(Br)cc3[nH]2)c2oc3ccccc3c2n1,-7,-9,52*,1,44*,-19,16
O=C(N/N=C/c1ccncc1)c1ccc(NC(=O)c2cccc(Cl)c2)cc1,1,-4,52*,nt,19,-32,-10
CN(C)c1ccnc(-n2cccc2C=NOCc2ccccc2)c1C#N,nt,nt,nt,5,nt,nt,nt
CCOC(=O)N1CCN(C(=O)C[C@H]2C(=O)N(Cc3ccc(OC)cc3)C3=CCCCC[C@@]32C(=O)OC)CC1,-2,-3,nt,nt,nt,nt,nt
COc1cc(/C=C/c2nc3ccccc3s2)cc(OC)c1O,i,i,47*,-44,4,-19,10
SMILES,PLC-gamma1 inh,PLC-beta3 inh,Rpn11 block,UCH37 inh,Rpn11 inh conf,MMP-2 inh,Thrombin inh
O=C(NCc1ccccc1)C(=NO)c1ccccc1,nt,nt,nt,4,nt,nt,nt
O=C1NC(=S)S/C1=C\c1cc2ccccc2nc1N1CCCCC1,-18,-32,54*,8,74*,11,46*
O=C(Nc1ccc(Cl)cc1)Nc1nnc(-c2ccncc2)s1,1,1,170*,-13,30,3,-22
CN1CCN(C(=O)/C(=C/c2ccc(N(C)C)cc2)NC(=O)c2ccccc2)CC1,-25,-31,49*,8,17,-7,5
N#CCSc1nc2cc(C(=O)N3CCC(C(N)=O)CC3)ccc2c2nc3ccccc3n12,nt,nt,34*,-59,40,-39,7
O=C(O)c1ccccc1-c1ccc(C=c2sc3nc4cc(Br)cnc4n3c2=O)o1,-12,-29,+,43*,+,70*,184*
O=C(Nc1ccccc1C(=O)Nc1nnc(C(F)(F)F)s1)c1ccccc1,-108,-101,35*,nt,5,1,-6
Cc1occc1C(=O)Nc1nnc(C(F)(F)F)s1,2,-3,-1,2,nt,nt,nt
COc1ccc(-c2cc(-c3ccc(C)cc3)nc(SCc3nnc(-c4ccccc4)o3)c2C#N)cc1OC,-9,-10,122*,i,-4,-21,-8
COCCOC(=O)C1=C(C)NC(=O)NC1c1ccc(-c2cc(Cl)ccc2Cl)o1 (stereo not drawn),-5,-6,46*,-10,33,-27,16
Cc1ccc(C=C2C(=O)c3ccccc3C2=O)o1,-3,-3,13,3,nt,nt,nt
COC(=O)c1sc(N2C(=O)C(O)=C(C(=O)c3ccc(C)o3)C2c2ccc(F)cc2)nc1C (stereo not drawn),-37,-36,54*,3,16,14,-3
CC1(C)C2CC=C(C=NNC(=O)C(N)=O)C1C2 (stereo not drawn),nt,nt,nt,4,nt,nt,nt
Cc1ccc(/C=C2\SC(=S)N(C3CCS(=O)(=O)C3)C2=O)o1 (stereo not drawn),-12,-38,51*,4,10,23,3
CCOC(=O)c1[nH]c(CSc2nnnn2-c2ccccc2C)c(C(=O)OCC)c1C,-1,-4,62*,-2,30,12,5
Cc1ccc2[nH]c(O)c(N=Nc3ccccc3C)c2c1,-6,-17,54*,6,64*,-38,-18
CC(=N/N=C1\NC(=O)C(C)S1)c1ccco1 (stereo not drawn),nt,nt,nt,8,nt,nt,nt
C/C(=C\c1cccs1)C(=O)c1c(C)cc(C)[nH]c1=O,4,2,-3,16,nt,nt,nt
O=C(/C=C\c1ccc(-c2ccccc2)o1)c1ccccc1,-27,-35,33,-1,nt,nt,nt
COC(=O)[C@]12C[C@H](CC(=O)NCc3cccc4ccccc34)C(=O)N(Cc3cccc4ccccc34)C1=C[C@H](C(C)C)O[C@@H]2C1CC1,3,-1,nt,nt,nt,nt,nt
COC(=O)c1c(NC(=O)COC(=O)c2ccc(NC(=O)CC#N)cc2)sc2c1CCCCC2,-11,-14,96*,-4,106*,19,33
